Laboratory results taken from the array DNA melting data of Ke et al. (doi:10.1101/2024.01.08.574731).

What was measured:
[1] = folding enthalpy; higher = less favourable; fluorescence melt of hairpins on a sequencing array, two-state fit; details: sodium 0.088 M
In short: (§1)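 In 50 mM Na-HEPES pH 8.0 containing 25 mM NaCl, hairpins from the library on a sequenced MiSeq flow cell were imaged for Cy3 fluorescence at 2.5 °C steps up to 60 °C, with Cy3 and quencher oligos annealed. After normalisation to pre-quench Cy3 and to control constructs, two-state fits with bootstrapping gave melting temperature and folding enthalpy. Four replicates were combined by inverse-variance weighting, and fitted temperatures were shifted up by 9.35 °C to match UV melts.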

[2] = melting temperature; fluorescence melt of hairpins on a sequencing array, two-state fit, raised by 9.35 °C to match UV melts; details: sodium 0.088 M
In short: as §1

Sequence	folding enthalpy [1] [kcal/mol]	Tm [2] [°C]
GACGGCGAAAGCCTAGTC ((((((....)))..)))	-16.7	47.4
CCCAGGAAACTGGG (((((....)))))	-20.4	54.3
GGCCAGCCGAAAGGCGCC (((..(((....))))))	-13.4	55.1
GTAATCGAAAGATTATAC ((((((....)))..)))	-15.6	33.4
GGTTAGGGAAACCTAGTC (..((((....))))..)	-11.7	28.7
GGCTTAGGAAACTAGGCC (((.(((....))).)))	-31.3	48.7
GCAACCGAAAGGTCGTGC ((((((....)))..)))	-17.6	38.1
GTACCCGAAAGGGTATAC ((((((....)))..)))	-10.4	49.4
GTAATGGGAAACCATTGC (.(((((....))))).)	-26.4	43.3
GATCAAAGGTTTGATC ((((((....))))))	-32.4	44.8
GCGCTCGAAAGAGCCGC ((((((....))).)))	-18.7	62.4
GATCTGAAGCAGATC ((((((...))))))	-27.9	45.7
GATCTAAATATAGATC ((((((....))))))	-25.9	35.7
GGATACCGAAAGGTTCC (((.(((....))))))	-25.6	49.3
GCAAGGCGAAAGCATCGC ((.(.((....)).).))	-14.4	37.3
GACGCAGGAAACTGCATC ((.((((....)))).))	-13.5	36.2
GATCTTCCATAAGATC ((((((....))))))	-33.9	43.4
GCTTGAGGAAACCCAAGC (((((.(....).)))))	-37	46
GGTTATGAAAATAACC ((((((....))))))	-31.8	50.9

Sequence	folding enthalpy [1] [kcal/mol]	Tm [2] [°C]
GCAACAACGAAAGTTTGC (((..(((....))))))	-25	36.1
GCAGCGCGAAAGCCGTGC (((..((....))..)))	-15.3	43.9
GTGTGCGAAAGCATTCAC ((((((....)))..)))	-15.8	38.3
GATTGCCCGAAAGGGATC (((..(((....))))))	-7.39	25.8
GATCACCTTGTGATC ((((((...))))))	-40.9	58.8
GACCCGGGAAACCAGGTC ((((.((....)).))))	-27.5	45.8
GAATGGCCGAAAGGCTTC (((..(((....))))))	-6.89	27.6
GCTGCGCGAAAGCCGAGC (((..((....))..)))	-17	45
CGCGGACTAATCCGCG ((((((....))))))	-38.3	65.9
GTGGGAGGAAACTCCCGC (.(((((....))))).)	-33.4	56.7
GATCCGCAACCGGATC ((((((....))))))	-39.3	55.1
GTTATCACGAAAGTGAAC (((..(((....))))))	-10.2	28.5
GAAGACCGAAAGGTGTTC (((.(((....))).)))	-33	52
GGCACCGAAAGGTTTGCC ((((((....)))..)))	-22.6	50.6
GATCCTGAGAAGGATC ((((((....))))))	-40.2	57.6
GCAGGCGAAAGCCCGTGC ((((((....)))..)))	-13.1	43.6
GCACGGCGAAAGCTATGC (((..((....))..)))	-19.9	42.1
GGCGCCGAAAGGCCGGCC ((((((....)))..)))	-17.2	58.7
GATCGCTAGGGCGATC ((((((....))))))	-34.8	68.2
